Experimental data: ChEMBL document CHEMBL1150161, “New taxane diterpenoids from the leaves and twigs of Taxus sumatrana” (J Nat Prod, 2002)
Values after ≈ are worked out from the molar mass of the structure shown.

Tests used:
[1] = Cytotoxicity against human HEPA 59T/VGH cells after 72 hrs by methylene blue assay; format: functional, cell-based
In short: (§1)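 Cells kept in RPMI-1640 at 37 °C under 5% CO2, seeded at 2880 cells/well and left 3 h before sample or standard drug was added. Samples prepared at 1, 10, 40 and 100 µg/mL (stock, not final). Incubated 37 °C for 3 days. Cells then fixed in 10% formaldehyde/0.9% saline, stained with methylene blue in borate buffer, and eluted with EtOH–0.1 M HCl (1:1). Read at A650. IC50 is the concentration giving 50% absorbance reduction versus untreated cells.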

KB = assay: Cytotoxicity against human KB cells after 72 hrs by methylene blue assay; format: functional, cell-based; in short: as §1

Row | Compound | IC50 [1] [µg/mL] | IC50 (KB) [µg/mL]
1 | CO[C@@]12[C@H](COC(N)=O)C3=C(C(=O)C(C)=C(N)C3=O)N1C[C@@H]1N[C@@H]12 [MITOMYCIN] | 0.01 (≈ 0.0299 µM) | 0.01 (≈ 0.0299 µM)
2 | CC(=O)O[C@H]1C2[C@@](C)([C@@H](O)C[C@H]3OC[C@@]23OC(C)=O)[C@@H](O)[C@H](O)C2=C(C)[C@@H](O)C[C@]21C(C)(C)O (some centres not stated) [TAXUMAIROL Q] | 14.5 (≈ 30 µM) | 16.2 (≈ 33.5 µM)
3 | CC(=O)O[C@H]1C[C@H]2OC[C@@]2(OC(C)=O)[C@H]2[C@H](OC(C)=O)[C@]3(C(C)(C)O)C[C@H](OC(=O)c4ccccc4)C(C)=C3[C@@H](OC(=O)c3ccccc3)[C@H](OC(C)=O)[C@]12C | > 20 | 9.69 (≈ 12.5 µM)
4 | CC(=O)O[C@H]1C[C@]2(C(C)(C)O)C(=C1C)[C@@H](OC(C)=O)[C@H](OC(C)=O)[C@@]1(C)[C@@H](OC(C)=O)C[C@H]3OC[C@@]3(OC(C)=O)[C@H]1[C@@H]2OC(C)=O | 6.02 (≈ 9.22 µM) | 4.92 (≈ 7.54 µM)
5 | CC(=O)O[C@H]1C[C@@]23C(=C1C)[C@@](O)(C(=O)OC2(C)C)[C@]1(C)[C@@H](OC(C)=O)C[C@H]2OC[C@@]2(OC(C)=O)[C@H]1[C@@H]3OC(=O)c1ccccc1 | 3.09 (≈ 4.93 µM) | 8.96 (≈ 14.3 µM)
6 | CC(=O)O[C@H]1C[C@@]23C(=C1C)[C@@](O)(C(=O)OC2(C)C)[C@@]1(C)[C@H]([C@@H]3OC(=O)c2ccccc2)[C@]2(OC(C)=O)CO[C@@H]2C[C@@H]1O | 13.9 (≈ 23.8 µM) | 2.91 (≈ 4.98 µM)
7 | CC(=O)O[C@@]12CO[C@@H]1C[C@H](OC(=O)c1ccccc1)[C@]1(C)[C@@H]2[C@H](OC(=O)c2ccccc2)[C@]23C[C@H](OC(=O)c4ccccc4)C(C)=C2[C@@]1(O)C(=O)OC3(C)C | 4.83 (≈ 6.43 µM) | 15.4 (≈ 20.6 µM)
8 | CC(=O)O[C@@]12CO[C@@H]1C[C@H](O)[C@]1(C)[C@@H]2[C@H](OC(=O)c2ccccc2)[C@]23C[C@H](O)C(C)=C2[C@@]1(O)C(=O)OC3(C)C [WALLIFOLIOL] | 0.1 (≈ 0.184 µM) | 0.56 (≈ 1.03 µM)
9 | CC(=O)O[C@H]1C[C@@]2(O)[C@H]3OC[C@]4(O)[C@@H](OC(C)=O)C[C@H](OC(=O)c5ccccc5)[C@](C)([C@H]34)[C@@H](OC(=O)c3ccccc3)[C@H](OC(C)=O)C(=C1C)C2(C)C | 7.02 (≈ 9.55 µM) | 12.8 (≈ 17.4 µM)
10 | C=C1[C@@H](O)C[C@H](OC(C)=O)[C@]2(C)[C@@H](OC(C)=O)[C@H](OC(C)=O)C3=C(C)C(=O)C[C@@H]([C@@H](OC(C)=O)[C@H]12)C3(C)C [TAXUSPINE F] | 3.31 (≈ 6.19 µM) | 16.9 (≈ 31.6 µM)
11 | CC(=O)O[C@H]1C(=O)[C@@]2(C)[C@H]([C@H](OC(=O)c3ccccc3)[C@]3(O)C[C@H](OC(=O)[C@H](O)[C@@H](NC(=O)c4ccccc4)c4ccccc4)C(C)=C1C3(C)C)[C@]1(OC(C)=O)CO[C@@H]1C[C@@H]2O [PACLITAXEL] | 0.001 (≈ 0.00117 µM) | 0.001 (≈ 0.00117 µM)
